Assay results published in ChEMBL document CHEMBL1150393, “Evaluation of radiolabeled (hetero)aromatic analogues of N-(2-diethylaminoethyl)-4-iodobenzamide for imaging and targeted radionuclide therapy of melanoma” (J Med Chem, 2008).

Assays:
Liver [1] = test: Biodistribution in liver of C57BL/6 mouse bearing mouse B16-F0 cells at 0.74 to 0.92 MBq, iv after 1 hr; type: ADME, organism-based; conditions: in vivo
How it was run: (§1)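 Male C57BL6 mice with s.c. left-flank B16-F0 melanoma (5 × 10⁵ cells in PBS). Two mice per time point frozen in liquid nitrogen after CO₂ sacrifice. Eight 40 µm whole-body cryosections per mouse read by multiwire proportional counter. cpm/mm² converted to kBq/g and expressed as %ID/g.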

[2] = Drug excretion in mouse B16-F0 cells bearing C57BL/6 mouse urine at 0.74 to 0.92 MBq, iv after 72 hrs; type: ADME, organism-based; conditions: in vivo
How it was run: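 Urine was collected from two B16-F0 tumour-bearing C57BL6 mice for up to 72 h after iv tail-vein injection of the [¹²⁵I]-labelled compound (0.1 µmol). Samples were counted to give cumulative urinary excretion as %ID.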

[3] = Biodistribution in Stomach content of C57BL/6 mouse bearing mouse B16-F0 cells at 0.74 to 0.92 MBq, iv after 24 hrs; type: ADME, organism-based; conditions: in vivo; how it was run: as §1
Blood [4] = test: Biodistribution in blood of C57BL/6 mouse bearing mouse B16-F0 cells at 0.74 to 0.92 MBq, iv after 6 hrs; type: ADME, organism-based; conditions: in vivo; how it was run: as §1
[5] = Biodistribution in intestinal content of C57BL/6 mouse bearing mouse B16-F0 cells at 0.74 to 0.92 MBq, iv after 6 hrs; type: ADME, organism-based; conditions: in vivo; how it was run: as §1
[6] = Biodistribution in tumor of C57BL/6 mouse bearing mouse B16-F0 cells at 0.74 to 0.92 MBq, iv after 1 hr; type: ADME, organism-based, Neoplasm; conditions: in vivo
How it was run: (§2)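 [¹²⁵I]-labelled compound given iv by tail vein (0.1 µmol per mouse) to male C57BL6 mice bearing s.c. B16-F0 flank tumours (5 × 10⁵ cells in PBS). Two mice per time point were killed by CO₂, frozen in liquid nitrogen and cut into 40 µm cryosections, eight slices per mouse. Slice radioactivity was read on a multiwire proportional counter, converted to kBq/g and reported as %ID/g.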

[7] = Partition coefficient, log P in phosphate buffer solution at pH 7.4; type: physicochemical
How it was run: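 Shake-flask partition: 50 µM [¹²⁵I]-labelled compound in phosphate buffer pH 7.4 was mixed with 2 mL n-octanol. Each phase was γ-counted, P was taken as the octanol/buffer activity ratio, and log P was reported.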

Lung [8] = test: Biodistribution in lung of C57BL/6 mouse bearing mouse B16-F0 cells at 0.74 to 0.92 MBq, iv after 3 hrs; type: ADME, organism-based; conditions: in vivo; how it was run: as §1
Blood [9] = test: Biodistribution in blood of C57BL/6 mouse bearing mouse B16-F0 cells at 0.74 to 0.92 MBq, iv after 1 hr; type: ADME, organism-based; conditions: in vivo; how it was run: as §1
Liver [10] = test: Biodistribution in liver of C57BL/6 mouse bearing mouse B16-F0 cells at 0.74 to 0.92 MBq, iv after 6 hrs; type: ADME, organism-based; conditions: in vivo; how it was run: as §1
[11] = Ratio of drug level in tumor to liver of C57BL/6 mouse bearing mouse B16-F0 cells at 0.74 to 0.92 MBq, iv after 1 hr; type: ADME, organism-based; conditions: in vivo
How it was run: (§3)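 Tumour and organ radioactive concentrations came from whole-body cryosection counting (40 µm slices, eight per mouse, two mice per time) after tail-vein injection of the [¹²⁵I]-labelled compound (0.1 µmol) into male C57BL6 mice bearing s.c. B16-F0 melanoma. Each value is the ratio of the tumour concentration to the organ concentration.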

[12] = Biodistribution in tumor of C57BL/6 mouse bearing mouse B16-F0 cells at 0.74 to 0.92 MBq, iv after 72 hrs; type: ADME, organism-based, Neoplasm; conditions: in vivo; how it was run: as §2
Kidney = test: Biodistribution in kidney of C57BL/6 mouse bearing mouse B16-F0 cells at 0.74 to 0.92 MBq, iv after 3 hrs; type: ADME, organism-based; conditions: in vivo; how it was run: as §1
[13] = Biodistribution in Stomach content of C57BL/6 mouse bearing mouse B16-F0 cells at 0.74 to 0.92 MBq, iv after 1 hr; type: ADME, organism-based; conditions: in vivo; how it was run: as §1
[14] = Ratio of drug level in tumor to lung of C57BL/6 mouse bearing mouse B16-F0 cells at 0.74 to 0.92 MBq, iv after 3 hrs; type: ADME, organism-based; conditions: in vivo; how it was run: as §3
Muscle tissue [15] = test: Biodistribution in muscle of C57BL/6 mouse bearing mouse B16-F0 cells at 0.74 to 0.92 MBq, iv after 1 hr; type: ADME, organism-based; conditions: in vivo; how it was run: as §1
[16] = Biodistribution in uvea of C57BL/6 mouse bearing mouse B16-F0 cells at 0.74 to 0.92 MBq, iv after 72 hrs; type: ADME, organism-based, Uveal tract; conditions: in vivo; how it was run: as §2
[17] = Ratio of drug level in tumor to lung of C57BL/6 mouse bearing mouse B16-F0 cells at 0.74 to 0.92 MBq, iv after 1 hr; type: ADME, organism-based; conditions: in vivo; how it was run: as §3
[18] = Biodistribution in intestinal content of C57BL/6 mouse bearing mouse B16-F0 cells at 0.74 to 0.92 MBq, iv after 1 hr; type: ADME, organism-based; conditions: in vivo; how it was run: as §1
[19] = Ratio of drug level in tumor to brain of C57BL/6 mouse bearing mouse B16-F0 cells at 0.74 to 0.92 MBq, iv after 1 hr; type: ADME, organism-based; conditions: in vivo; how it was run: as §3
Lung [20] = test: Biodistribution in lung of C57BL/6 mouse bearing mouse B16-F0 cells at 0.74 to 0.92 MBq, iv after 1 hr; type: ADME, organism-based; conditions: in vivo; how it was run: as §1
Spleen [21] = test: Biodistribution in spleen of C57BL/6 mouse bearing mouse B16-F0 cells at 0.74 to 0.92 MBq, iv after 1 hr; type: ADME, organism-based; conditions: in vivo; how it was run: as §2
Liver [22] = test: Biodistribution in liver of C57BL/6 mouse bearing mouse B16-F0 cells at 0.74 to 0.92 MBq, iv after 3 hrs; type: ADME, organism-based; conditions: in vivo; how it was run: as §1
[23] = Ratio of drug level in tumor to liver of C57BL/6 mouse bearing mouse B16-F0 cells at 0.74 to 0.92 MBq, iv after 3 hrs; type: ADME, organism-based; conditions: in vivo; how it was run: as §3
Blood [24] = test: Biodistribution in blood of C57BL/6 mouse bearing mouse B16-F0 cells at 0.74 to 0.92 MBq, iv after 3 hrs; type: ADME, organism-based; conditions: in vivo; how it was run: as §1
[25] = Biodistribution in uvea of C57BL/6 mouse bearing mouse B16-F0 cells at 0.74 to 0.92 MBq, iv after 1 hr; type: ADME, organism-based, Uveal tract; conditions: in vivo; how it was run: as §2
Muscle tissue [26] = test: Biodistribution in muscle of C57BL/6 mouse bearing mouse B16-F0 cells at 0.74 to 0.92 MBq, iv after 3 hrs; type: ADME, organism-based; conditions: in vivo; how it was run: as §1
[27] = Biodistribution in Stomach content of C57BL/6 mouse bearing mouse B16-F0 cells at 0.74 to 0.92 MBq, iv after 6 hrs; type: ADME, organism-based; conditions: in vivo; how it was run: as §1
Spleen [28] = test: Biodistribution in spleen of C57BL/6 mouse bearing mouse B16-F0 cells at 0.74 to 0.92 MBq, iv after 3 hrs; type: ADME, organism-based; conditions: in vivo; how it was run: as §2
[29] = Biodistribution in uvea of C57BL/6 mouse bearing mouse B16-F0 cells at 0.74 to 0.92 MBq, iv after 6 hrs; type: ADME, organism-based, Uveal tract; conditions: in vivo; how it was run: as §2
[30] = Ratio of drug level in tumor to liver of C57BL/6 mouse bearing mouse B16-F0 cells at 0.74 to 0.92 MBq, iv after 6 hrs; type: ADME, organism-based; conditions: in vivo; how it was run: as §3
Lung [31] = test: Biodistribution in lung of C57BL/6 mouse bearing mouse B16-F0 cells at 0.74 to 0.92 MBq, iv after 6 hrs; type: ADME, organism-based; conditions: in vivo; how it was run: as §1
Thyroid gland = test: Biodistribution in thyroid of C57BL/6 mouse bearing mouse B16-F0 cells at 0.74 to 0.92 MBq, iv after 3 hrs; type: ADME, organism-based; conditions: in vivo; how it was run: as §2

Compound | Drug uptake (Liver [1]) [% ID/g] | Activity [2] [%] | Drug uptake [3] [% ID/g] | Drug uptake (Blood [4]) [% ID/g] | Drug uptake [5] [% ID/g] | Drug uptake [6] [% ID/g] | logD [7] | Drug uptake (Lung [8]) [% ID/g] | Drug uptake (Blood [9]) [% ID/g] | Drug uptake (Liver [10]) [% ID/g] | Ratio [11] | Drug uptake [12] [% ID/g] | Drug uptake (Kidney) [% ID/g] | Drug uptake [13] [% ID/g] | Ratio [14] | Drug uptake (Muscle tissue [15]) [% ID/g] | Drug uptake [16] [% ID/g] | Ratio [17] | Drug uptake [18] [% ID/g] | Ratio [19] | other results
CCN(CC)CCNC(=O)c1ccc2cc([125I])ccc2c1.Cl | 9.46 | 43.7 | 3.1 | 1.74 | 18.72 | 13 | 1.33 | 4.43 | 2.97 | 2.73 | 1.37 | 1.5 | 5.65 | 27.82 | 2.57 | 1.92 | 7.84 | 1.1 | 7.82 | 2.97 | Drug uptake (Lung [20]): 11.82 % ID/g; Drug uptake (Spleen [21]): 9.7 % ID/g; Drug uptake (Liver [22]): 4.75 % ID/g; Ratio [23]: 2.4; Drug uptake (Blood [24]): 1.77 % ID/g; Drug uptake [25]: 13.21 % ID/g; Drug uptake (Muscle tissue [26]): 0.83 % ID/g; Drug uptake [27]: 10.79 % ID/g; Drug uptake (Spleen [28]): 2.59 % ID/g; Drug uptake [29]: 12.76 % ID/g; Ratio [30]: 3.28; Drug uptake (Lung [31]): 2.12 % ID/g
CCN(CC)CCNC(=O)c1cc2cc([125I])ccc2[nH]1.Cl | 11.86 | 21.5 | 2.1 | 0.67 | 79.85 | 8.3 | 1.69 | 3.46 | 1.6 | 3.63 | 0.7 | 0.8 | 4.19 | 35.41 | 2.95 | 1.5 | 5.86 | 0.58 | 76.74 | 1.69 | Drug uptake (Lung [20]): 14.41 % ID/g; Drug uptake (Spleen [21]): 8.09 % ID/g; Drug uptake (Liver [22]): 5.21 % ID/g; Ratio [23]: 1.96; Drug uptake (Blood [24]): 0.79 % ID/g; Drug uptake [25]: 11.7 % ID/g; Drug uptake (Muscle tissue [26]): 0.49 % ID/g; Drug uptake [27]: 21.84 % ID/g; Drug uptake (Spleen [28]): 2.79 % ID/g; Drug uptake [29]: 13.2 % ID/g; Ratio [30]: 2.71; Drug uptake (Lung [31]): 1.7 % ID/g
CCN(CC)CCNC(=O)c1ccc2cc([125I])ccc2n1.Cl.Cl | 10.92 | 80.7 | 2.33 | 5.91 | 23.36 | 19.6 | 1.87 | 5.58 | 7.01 | 7.11 | 1.8 | 5.9 | 12.59 | 48.03 | 4.54 | 1.79 | 18.3 | 2.09 | 15.78 | 10.02 | Drug uptake (Lung [20]): 9.41 % ID/g; Drug uptake (Spleen [21]): 11.56 % ID/g; Drug uptake (Liver [22]): 8.89 % ID/g; Ratio [23]: 2.85; Drug uptake (Blood [24]): 5.57 % ID/g; Drug uptake [25]: 32.71 % ID/g; Drug uptake (Muscle tissue [26]): 1.14 % ID/g; Drug uptake [27]: 65.36 % ID/g; Drug uptake (Spleen [28]): 10.63 % ID/g; Drug uptake [29]: 36.62 % ID/g; Ratio [30]: 2.42; Drug uptake (Lung [31]): 5.32 % ID/g
CCN(CC)CCNC(=O)c1cc2cc([125I])ccc2o1.Cl | 6.44 | 21.4 | 1.61 | 1.28 | 135.67 | 8.8 | 1.57 | 1.92 | 3.57 | 1.77 | 1.36 | 2 | 3.09 | 17.09 | 5.9 | 0.96 | 10.11 | 1.72 | 182.62 | 6 | Drug uptake (Thyroid gland): 22.43 % ID/g; Drug uptake (Lung [20]): 5.17 % ID/g; Drug uptake (Spleen [21]): 10.68 % ID/g; Drug uptake (Liver [22]): 2.74 % ID/g; Ratio [23]: 2.74; Drug uptake (Blood [24]): 1.91 % ID/g; Drug uptake [25]: 28.64 % ID/g; Drug uptake (Muscle tissue [26]): 0.29 % ID/g; Drug uptake [27]: 10.06 % ID/g; Drug uptake [29]: 13.91 % ID/g; Ratio [30]: 4.41; Drug uptake (Lung [31]): 1.45 % ID/g
CCN(CC)CCNC(=O)c1cc2c([125I])cccc2cn1.Cl.Cl | 3.86 | 49.9 | 0.75 | 2.17 | 29.16 | 7.3 | 1.65 | 2.76 | 2.15 | 1.54 | 1.88 | 3.1 | 2.66 | 23.01 | 2.58 | 0.74 | 9.73 | 1.96 | 42.97 | 24.23 | Drug uptake (Thyroid gland): 35.71 % ID/g; Drug uptake (Lung [20]): 3.68 % ID/g; Drug uptake (Spleen [21]): 2.83 % ID/g; Drug uptake (Liver [22]): 2.02 % ID/g; Ratio [23]: 3.52; Drug uptake (Blood [24]): 2.65 % ID/g; Drug uptake [25]: 18.08 % ID/g; Drug uptake (Muscle tissue [26]): 0.43 % ID/g; Drug uptake [27]: 28.44 % ID/g; Drug uptake [29]: 18.02 % ID/g; Ratio [30]: 5.14; Drug uptake (Lung [31]): 2.05 % ID/g
